According to PubChem BioAssay:
The source made the active and inactive calls.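 How the source made its calls, unless noted: active means viability loss from added drug above about 55%, and viability with drug at most 40%, in both replicates (limit read from the data, passing the limit was not always enough); inconclusive means both conditions met in only one replicate; inactive means neither replicate meets both conditions.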

Tests used:
[1] = reducers of endogenous Her2 protein level, primary screen, SKBR3 breast tumor cells, AlphaScreen, ATP viability (AID 461;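 active means Her2 level under about 52% in both replicate screens, with viability over 70% of control, limit read from the data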;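 on Her2 level: lower value means less Her2 protein in the cells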;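 on viability: percent of carrier control wells set as 100% viability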); conditions: 18-24 h, measured here: SKBR3 viability, ATP luminescence, at 10 µM
[2] = molecular target: Receptor tyrosine-protein kinase erbB-2 (Homo sapiens) (UniProt P04626); assay: as above; conditions: 18-24 h, at 10 µM, stronger effect = lower value
[3] = SK-BR-3 cell growth inhibitors, pilot screen, 24 h, human (AID 572;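 active means viability at or below 10% of carrier control in both of two separate runs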;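 further: compound exposure lasted between 18 and 24 h rather than exactly 24 h; 100% = carrier-treated control wells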); conditions: SK-BR-3 viability, CellTiter-Glo luminescence, at 10 µM, stronger effect = lower value
[4] = HUVEC growth inhibition – cell-based, human, primary screen (AID 575;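 active means viability at or below 30% in both replicate assays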;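 further: 100% = median of untreated cell wells with 0.1% DMSO on each plate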); conditions: HUVEC proliferation, CellTiter-Glo luminescence, 72 h; at 10 µM; stronger effect = lower value
Outline: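 material = primary HUVEC, no more than 12 passages | input = 1250 cells per well | controls = vehicle and MePR control wells | measured by = CTG luminescence | times = 72 h compound incubation | format = collagen-coated 384-well format | read-out = % viability vs DMSO wells | doses = single 10 µM dose, 0.1% DMSO, from 5x medium stock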

[5] = growth inhibitors of H69AR lung tumor, primary screen, human, duplicate replicates (AID 580;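 active means viability at or under a set limit in both replicates, limit being median viability minus 3 SD, cut at about 48% in these data, passing the limit was not always enough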;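 further: 100% = mean luminescence of untreated wells and 0% = no signal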); conditions: H69AR lung tumor cells viability, ATP luminescence, 72 h; at 10 µM; stronger effect = lower value
[6] = reversal of MRP1-mediated doxorubicin resistance, pilot screen, H69AR cells, doxorubicin co-treatment (AID 601); conditions: CellTiter-Glo, 72 h, at 10 µM; for differential viability (reversal): stronger effect = higher value
[7] = 384-well plate pilot, post-Golgi transport modulator project, inhibition of yeast transport mutant growth (AID 636; in the data active means inhibition above about 31%); conditions: absorbance 615 nm, about 18 h, stronger effect = higher value
[8] = growth suppression of yeast trafficking mutant, preliminary HTS, modulators of trafficking downstream of Golgi apparatus project, 1536-format plate, OD 615 nm (AID 637; in the data active means inhibition above about 30%); conditions: yeast transport mutant growth, absorbance 615 nm, 18 h; stronger effect = higher value
[9] = H69AR cells + 2 uM doxorubicin, measured here: viability with 2 uM doxorubicin, stronger effect = lower value
[10] = H69AR cells, compound alone cytotoxicity

Sequence of Receptor tyrosine-protein kinase erbB-2 (Homo sapiens) (P04626 whole entry, looked up): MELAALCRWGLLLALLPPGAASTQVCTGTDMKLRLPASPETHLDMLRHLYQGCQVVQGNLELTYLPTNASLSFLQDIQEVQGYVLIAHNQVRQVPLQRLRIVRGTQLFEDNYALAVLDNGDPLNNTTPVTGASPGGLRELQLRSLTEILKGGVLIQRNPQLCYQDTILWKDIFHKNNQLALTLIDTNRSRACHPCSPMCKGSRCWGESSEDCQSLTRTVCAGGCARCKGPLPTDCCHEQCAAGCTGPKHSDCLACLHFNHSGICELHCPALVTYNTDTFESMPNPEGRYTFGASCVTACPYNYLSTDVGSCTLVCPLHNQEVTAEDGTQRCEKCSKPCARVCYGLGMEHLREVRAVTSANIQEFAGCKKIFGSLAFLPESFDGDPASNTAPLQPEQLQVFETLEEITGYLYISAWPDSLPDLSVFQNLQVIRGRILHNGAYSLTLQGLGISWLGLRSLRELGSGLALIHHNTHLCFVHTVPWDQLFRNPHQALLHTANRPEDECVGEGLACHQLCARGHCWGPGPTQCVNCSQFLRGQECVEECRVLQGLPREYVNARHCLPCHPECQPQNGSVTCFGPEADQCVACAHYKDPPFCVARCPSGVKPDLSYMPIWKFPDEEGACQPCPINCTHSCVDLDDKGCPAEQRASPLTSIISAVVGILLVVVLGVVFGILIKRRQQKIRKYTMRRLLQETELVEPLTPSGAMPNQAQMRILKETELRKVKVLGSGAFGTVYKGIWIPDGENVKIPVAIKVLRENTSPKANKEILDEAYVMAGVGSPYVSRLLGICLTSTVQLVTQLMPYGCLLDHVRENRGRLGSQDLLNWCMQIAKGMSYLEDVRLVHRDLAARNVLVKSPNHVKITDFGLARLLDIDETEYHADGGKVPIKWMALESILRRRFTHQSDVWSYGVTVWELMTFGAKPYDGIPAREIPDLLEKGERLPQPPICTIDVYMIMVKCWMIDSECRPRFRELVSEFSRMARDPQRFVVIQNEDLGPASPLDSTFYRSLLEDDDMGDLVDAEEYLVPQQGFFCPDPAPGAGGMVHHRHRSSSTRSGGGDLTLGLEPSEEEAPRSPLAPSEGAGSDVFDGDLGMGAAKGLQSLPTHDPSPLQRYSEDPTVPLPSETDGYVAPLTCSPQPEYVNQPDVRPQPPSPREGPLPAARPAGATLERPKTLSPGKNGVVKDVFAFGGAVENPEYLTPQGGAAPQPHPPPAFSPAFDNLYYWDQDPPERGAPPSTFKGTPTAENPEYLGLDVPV

Row | Structure (SMILES) | viability [1] [%] | Her2 level [2] | viability [3] | viability [4] | viability [5] | differential viability (reversal) ([6]; H69AR cells + 2 uM doxorubicin) | viability [6, 9] [%] | viability [6, 10] [%] | inhibition [7] | inhibition [8]
1 | Cc1ccc(S(=O)(=O)Nc2cc(C(=O)O)ccc2N2CCCCC2)cc1 | 112 | 112% (inactive) | 112% (inactive) | 101% (inactive) | 85.6% (inactive) | -1.99% (inactive) | 87.6 | 85.6 | -5.97% (inactive) | 6.07% (inactive)
2 | N#Cc1c(N)n(CCNC(=O)c2cccs2)c2nc3ccccc3nc12 | 82.5 | 84.5% (inactive) | 82.5% (inactive) | 97.9% (inactive) | 90.9% (inactive) | -7.67% (inactive) | 98.5 | 90.9 | -5.6% (inactive) | -0.16% (inactive)
3 | COc1ccc(N2CCN(Cc3nc4c(c(=O)[nH]c(=O)n4C)n3CC(C)=O)CC2)cc1 | 98.5 | 102% (inactive) | 98.5% (inactive) | 101% (inactive) | 95.4% (inactive) | 10.4% (inactive) | 84.9 | 95.4 | 0% (inactive) | 0.17% (inactive)
4 | CSCCC(NC(=O)c1occc1C)C(=O)O (stereo not given) | 93.5 | 94.5% (inactive) | 93.5% (inactive) | 103% (inactive) | 103% (inactive) | 12.8% (inactive) | 89.8 | 103 | -2.63% (inactive) | 2.83% (inactive)
5 | Cc1ccc(N2CCN(C(=O)c3ccccc3Br)CC2)c(C)c1 | 110 | 72% (inactive) | 110% (inactive) | 93% (inactive) | 89.2% (inactive) | 10.5% (inactive) | 78.6 | 89.2 | -5.6% (inactive) | 0.16% (inactive)
6 | COc1ccccc1N1CCN(C(=O)c2ccc(CS(=O)(=O)c3ccccc3OC)o2)CC1 | 90.5 | 104% (inactive) | 90.5% (inactive) | 85.1% (inactive) | 76.2% (inactive) | -11.9% (inactive) | 88.1 | 76.2 | -5.39% (inactive) | -0.32% (inactive)
7 | N#Cc1c(/N=C/c2cccs2)sc2c1CCCCC2 | 98.5 | 88.5% (inactive) | 98.5% (inactive) | 66.5% (inactive) | 90.3% (inactive) | 16.3% (inactive) | 73.9 | 90.3 | -5.33% (inactive) | 5.74% (inactive)
8 | COc1ccc(OC)c(NC(=O)CCN2CCC(C)CC2)c1 | 112 | 120% (inactive) | 112% (inactive) | 78.3% (inactive) | 92.4% (inactive) | -0.63% (inactive) | 93.1 | 92.4 | 4.86% (inactive) | 22.4% (inactive)
9 | COC(=O)c1c(C#N)c(N)nc2c1CCC2 | 117 | 97% (inactive) | 117% (inactive) | 90.6% (inactive) | 93.7% (inactive) | 0.57% (inactive) | 93.1 | 93.7 | -5.2% (inactive) | -4.13% (inactive)
10 | Cc1ccc(-c2noc(-c3ccccc3C(=O)NCC3CCCO3)n2)cc1 (stereo not given) | 91 | 107% (inactive) | 91% (inactive) | 100% (inactive) | 100% (inactive) | 5.99% (inactive) | 94.4 | 100 | -0.13% (inactive) | -3.97% (inactive)
11 | Cc1cccc(COc2ccc(/C(O)=C3\C(=O)C(=O)N(CCN(C)C)C3c3ccncc3)cc2)c1 (stereo not given) | 108 | 94% (inactive) | 108% (inactive) | 105% (inactive) | 97.3% (inactive) | -3.29% (inactive) | 101 | 97.3 | -2.11% (inactive) | 3.28% (inactive)
12 | Cc1nnc(SCC(=O)N(C(C)C)C(C)C)nc1C | 75.5 | 88.5% (inactive) | 75.5% (inactive) | 95% (inactive) | 103% (inactive) | 10.3% (inactive) | 93.2 | 103 | -5.6% (inactive) | -1.31% (inactive)
13 | Cc1sc2ncn3ncnc3c2c1C | 91 | 96.5% (inactive) | 91% (inactive) | 50.7% (inactive) | 90.5% (inactive) | -8.71% (inactive) | 99.2 | 90.5 | 6.13% (inactive) | 4.26% (inactive)
14 | O=C(CN1C(=O)CCSc2ccccc21)Nc1ccc(F)cc1 | 94 | 112% (inactive) | 94% (inactive) | 97.6% (inactive) | 98.5% (inactive) | 1.06% (inactive) | 97.5 | 98.5 | 3.29% (inactive) | 0.16% (inactive)
15 | CC(=O)Nc1ccc2c(c1)nc(CCNC(=O)c1ccccc1)n2C | 90.5 | 89% (inactive) | 90.5% (inactive) | 110% (inactive) | 102% (inactive) | 15.8% (inactive) | 85.7 | 102 | -8.36% (inactive) | -1.43% (inactive)
16 | CC1(C)CNC(=O)c2sc(N3CCOCC3)nc2C1 | 114 | 87% (inactive) | 114% (inactive) | 67.9% (inactive) | 77.3% (inactive) | -4.71% (inactive) | 82 | 77.3 | -3.82% (inactive) | 1.27% (inactive)

Row | Structure (SMILES) | viability [1] [%] | Her2 level [2] | viability [3] | viability [4] | viability [5] | differential viability (reversal) ([6]; H69AR cells + 2 uM doxorubicin) | viability [6, 9] [%] | viability [6, 10] [%] | inhibition [7] | inhibition [8]
17 | COc1ccc(C)cc1S(=O)(=O)N(C)CC(=O)Nc1ccc2c(c1)OCCO2 | 92 | 92% (inactive) | 92% (inactive) | 107% (inactive) | 89.1% (inactive) | 5.96% (inactive) | 83.2 | 89.1 | -5.33% (inactive) | -12.5% (inactive)
18 | CCCCOc1ccc(NC(=O)Cn2c(=O)ccc3c(C)cc(C)nc32)cc1 | 102 | 104% (inactive) | 102% (inactive) | 94.1% (inactive) | 91.2% (inactive) | 11.8% (inactive) | 79.5 | 91.2 | -3.55% (inactive) | -1.45% (inactive)
19 | CC(Oc1ccccc1)C(=O)NC1CCN(Cc2ccccc2)CC1 (stereo not given) | 93 | 83% (inactive) | 93% (inactive) | 90.7% (inactive) | 93.5% (inactive) | 7.39% (inactive) | 86.1 | 93.5 | -5.6% (inactive) | 3.65% (inactive)
20 | CC1CCc2cc(F)cc3c(O)c(C(=O)NCC4CCCO4)c(=O)n1c23 (stereo not given) | 93.5 | 94% (inactive) | 93.5% (inactive) | 80.8% (inactive) | 85.6% (inactive) | -8.57% (inactive) | 94.2 | 85.6 | 0.66% (inactive) | -9.84% (inactive)
21 | COc1ccc(CC(=O)OCc2nnc(C3COc4ccccc4O3)o2)cc1OC (stereo not given) | 116 | 104% (inactive) | 116% (inactive) | 91.3% (inactive) | 104% (inactive) | 19.8% (inactive) | 83.7 | 104 | -2% (inactive) | -1.64% (inactive)
22 | COC(=O)c1sc(NC(=O)c2ccoc2C)nc1C | 110 | 118% (inactive) | 110% (inactive) | 61.8% (inactive) | 75.3% (inactive) | 2.44% (inactive) | 72.9 | 75.3 | -3.07% (inactive) | 8.06% (inactive)
23 | O=P(O)(O)c1ccccc1OCCOCCOc1ccccc1P(=O)(O)O | 101 | 89.5% (inactive) | 101% (inactive) | 111% (inactive) | 92% (inactive) | 5.91% (inactive) | 86.1 | 92 | -6.08% (inactive) | 0.5% (inactive)
24 | CCCCN(CCCC)CCCNC(=O)CC1Oc2ccc(C)cc2NC1=O (stereo not given) | 102 | 84.5% (inactive) | 102% (inactive) | 78% (inactive) | 90.7% (inactive) | 4.72% (inactive) | 86 | 90.7 | -6.76% (inactive) | -3.17% (inactive)
25 | CCCC(NC(=O)c1ccccc1)c1nc2ccccc2n1Cc1ccc(C(=O)OC)o1 (stereo not given) | 98 | 105% (inactive) | 98% (inactive) | 85.4% (inactive) | 95% (inactive) | 4.1% (inactive) | 90.9 | 95 | -2.76% (inactive) | -9.17% (inactive)
26 | CCOC(=O)C(C)(C)Sc1nc2c(cnn2-c2ccc(C)cc2)c(=O)[nH]1 | 99 | 100% (inactive) | 99% (inactive) | 90.4% (inactive) | 79.9% (inactive) | -16.5% (inactive) | 96.3 | 79.9 | -1.95% (inactive) | -0.79% (inactive)
27 | COc1cc(OC)c(-c2nn3c(C4CCCCC4)nnc3s2)cc1OC | 102 | 116% (inactive) | 102% (inactive) | 80.8% (inactive) | 77.5% (inactive) | -2% (inactive) | 79.5 | 77.5 | -0.52% (inactive) | 2.3% (inactive)
28 | COc1ccc(C2=NO[C@@H]3C(=O)N(c4ccc5c(c4)OCCO5)C(=O)[C@H]23)cc1OC | 85 | 112% (inactive) | 85% (inactive) | 81.7% (inactive) | 80.3% (inactive) | -6.85% (inactive) | 87.1 | 80.3 | 2.34% (inactive) | -5.08% (inactive)
29 | CCCCP(=O)(CCCC)c1ccccc1C(=O)O | 110 | 104% (inactive) | 110% (inactive) | 90% (inactive) | 107% (inactive) | 12.9% (inactive) | 94.2 | 107 | 1.82% (inactive) | -2.46% (inactive)
30 | O=C(NCC(F)(F)F)N1CCOCC1 | 96 | 85.5% (inactive) | 96% (inactive) | 89.5% (inactive) | 100% (inactive) | 8.42% (inactive) | 91.8 | 100 | -6.71% (inactive) | -6.19% (inactive)
31 | CCCOc1ccc(C2c3c(oc4ccccc4c3=O)C(=O)N2CCCN2CCOCC2)cc1 (stereo not given) | 84.5 | 77.5% (inactive) | 84.5% (inactive) | 90.3% (inactive) | 71.6% (inactive) | 0.68% (inactive) | 71 | 71.6 | -3.73% (inactive) | -4.26% (inactive)
32 | COCCNC(=O)CCc1nc(-c2ccccc2)no1 | 87 | 103% (inactive) | 87% (inactive) | 92.6% (inactive) | 103% (inactive) | 5.2% (inactive) | 98.1 | 103 | -3.47% (inactive) | 2.7% (inactive)
